# Assay: Toxicity liver stage against HepG2, at 10uM
# Type: cell-based
# Set-up: test concentration 10 uM, cell line HepG2-A16-CD81EGFP
# Settings: human, HepG2-A16-CD81EGFP cells; read-out: INHIBITION
# Method in brief: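 Uninfected HepG2-A16-CD81EGFP cells, 3 × 10^3 per well, 1536-well, plated on prespotted compound at 10 μM final, parasite-free screening media added to match infected plates; puromycin 10 μM positive, DMSO 0.5% negative; run in parallel with 48 h PbLuc assay at 37 °C, 5% CO2; viability by CellTiter-Glo luminescence, normalized to controls.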
row,SMILES,cytotoxicity at 10 µM [%]
1,Cc1ccc(SCC2CNc3nc4ccccc4c(=O)n32)c(C)c1 (stereo not given),6.76
2,CC(C)NC(=O)NC[C@H]1OC[C@@H](NCc2ccc(S(C)(=O)=O)cc2)[C@@H]1O,6.7
3,CN1CCC(N2CCOC[C@H]2c2nc(C(C)(C)C)c[nH]2)CC1,2.73
4,Cc1ccc(CN2C[C@H](O)C[C@H]2c2nc(-c3ccc(F)cc3)no2)cc1,-0.456
5,Nc1c(N2CCOCC2)ncnc1N1CCOCC1,-1.31
6,O=C(C1CC1)N1CCN2C[C@@H](CO)[C@H](c3ccccc3)[C@H]2C1,8.52
7,COc1cccc2ccn(CC(=O)NCC(C)C)c12,-36.5
8,N#Cc1cccc(C(=O)N2CC(c3nc(-c4cccnc4)no3)C2)c1,-6.03
9,Cc1ccc(S(=O)(=O)N2CCC(Oc3cccnn3)CC2)c(C)c1,3.47
10,CCOCC1CN(CCc2ccccc2)Cc2c1cnn2C (stereo not given),-120
11,CN(C)CC(=O)N1CCC2(CC1)COc1ccccc1S(=O)(=O)N(C)C2,0.0039
12,COCC1CN(C(=O)CS(C)(=O)=O)Cc2ncn(CC3CC3)c21 (stereo not given),5.29
13,CC/N=c1\nc(NCC)nc2n1C(O)(Nc1ccc(C)cc1C)CS2 (stereo not given),-1.95
14,CCOc1cc(CNCCCn2ccnc2)cc(Cl)c1OC,-5.21
15,Cc1cc(=O)n2c3c(cc(S(=O)(=O)NC4CC4)cc13)CCC2,-32.3
16,Cn1nnc(NCc2ccc(-c3ccc(Cl)cc3)o2)n1,-7.15
17,Cc1nn(C)c(C)c1CNC(=O)CCn1ncc2c(Cl)cccc21,8.38
18,CC(C)=CCCC1(C)C=Cc2c(cc(C)n(CCC(=O)O)c2=O)O1 (stereo not given),3.46
19,Cc1cc(-c2cc(N)c(=O)n(CC(=O)NCC3CCCCC3)n2)c(C)o1,-21.1
20,CN1CCCC(Cc2ccnc3ccncc23)CC1 (stereo not given),-0.336
21,O=C(CCn1cncn1)NC1CCS(=O)(=O)C1 (stereo not given),-45.4
22,O=C(Nc1cccnc1N1CCSCC1)c1ccc2c(c1)OCO2,-6.14
23,Cc1nc(C)c(C(C)NCc2c(C)nn(CC(C)C)c2N(C)C)s1 (stereo not given),-2.49
24,Cc1nc(CN(C)C2CCN(CC(=O)N(C)CCC#N)C2)no1 (stereo not given),-3.6
25,COc1cc(CNCCC(N)=O)c2c(c1)CC(C)O2 (stereo not given),8.41
26,CNC(=O)CS(=O)(=O)NC1CCC(C)CC1 (stereo not given),-8.18
27,N#CCCN(C(=O)CCc1cccnc1)c1ccc2c(c1)OCCO2,-5.34
28,Cc1nccn1-c1ccc(C(C)NCc2ncc[nH]2)cc1 (stereo not given),1.91

row,SMILES,cytotoxicity at 10 µM [%]
1,Cc1cc(C)c(S(=O)(=O)Nc2cccc3c2OCCO3)cc1C(=O)O,5.87
2,Cc1nc2cc(=O)[nH]n2c(C)c1CC(=O)Nc1cnn(C(C)(C)C)c1,15
3,CC(NC(=O)Cc1ccccc1F)C(=O)N1CCS(=O)(=O)CC1 (stereo not given),8.68
4,COCCN(Cc1ccc(F)cc1Cl)C(=O)c1cc(C)no1,8.75
5,Cc1nc(C)n(CC2CCCN2Cc2nnc(-c3ccco3)o2)n1 (stereo not given),11.4
6,Cc1[nH]ncc1C(=O)N1CCOC(c2cccs2)C1 (stereo not given),8.8
7,c1coc(-c2noc(CN3CCc4c(ncn4C4CC4)C3)n2)c1,-8.12
8,CC1CN(C(=O)c2cc(=O)[nH]c3ccc(F)cc23)CCO1 (stereo not given),19.3
9,COc1ccc(NC(=O)C2CCCO2)cc1OCc1cccnc1 (stereo not given),-23.6
10,Cc1cccc(CNCC2COC3(CCCC3)O2)c1C (stereo not given),-150
11,CN1CC(NC(=O)Cc2csc(C(C)(C)C)n2)CCC1=O (stereo not given),1.82
12,CC(NC(=O)CCC(C)(C)C)C(=O)Nc1ccc(-n2cncn2)cc1 (stereo not given),-3.46
13,Cc1ccc(SC2CCCC2)c(C(=O)NCCc2n[nH]c(=O)[nH]2)c1,-45.3
14,Cn1c(CCN2CCN(CCc3ccccc3)CC2)nc2ccccc21,-43.7
15,FC(F)(F)c1n[nH]c2c1CN(CCc1ccccn1)CC2,3.76
16,CC(NCc1cnn(C)c1)c1ccc(OCc2nccn2C)cc1 (stereo not given),-7.16
17,Cc1ccc2oc(CNC(C)c3nnc4n3CCCC4)cc2c1 (stereo not given),-17.9
18,CCN(CC)C1CCN(C(=O)NCc2c(C)noc2C)CC1,-3.71
19,CC(C)CN1CCC(NC(=O)c2ccc(F)cc2I)CC1,-33.9
20,Cc1nc(CN2CCC3(C2)CN(C(=O)c2ccc[nH]2)C3)cs1,-112
21,Cc1cccc(S(=O)(=O)N2C[C@@H]3C[C@@H](c4nc(C)no4)O[C@@H]3C2)c1,-1.05
22,Cn1ccc(-c2cc(C(=O)N3CCCCC3)c3ccccn23)n1,-45.7
23,CN(C)C(=O)N1CCn2cc(CNC(=O)CC3CC3)nc2C1,-80.2
24,Cc1cccc(C(=O)N2CCn3cc(CN4CCCCC4)nc3C2)n1,-79
25,O=C1NC2(CCN(Cc3cccnc3)CC2)CC1c1ccncc1 (stereo not given),5.33
26,c1cc(-c2n[nH]cc2-c2ccnc(N3CCCCCC3)n2)ccn1,-0.252
27,COCCc1nc(CSc2ccncc2)n(C)n1,-5.93

# From ChEMBL document CHEMBL4513216, “Probing the Open Global Health Chemical Diversity Library for Multistage-Active Starting Points for Next-Generation Antimalarials” (ACS Infect Dis, 2020)
